The text below walks through data of ChEMBL document CHEMBL1135254, “Novel N-[1-(1-substituted 4-piperidinylmethyl)-4-piperidinyl]benzamides as potent colonic prokinetic agents” (Bioorg Med Chem Lett, 2002).

SMILES strings stand for the structures.

The target in data set [1] is 5-hydroxytryptamine receptor 4 (Cavia porcellus, UniProt O70528). The data set can be described thus: Inhibitory activity against 5-hydroxytryptamine 4 receptor of guinea pig striatum using [3H]GR-113808 as radioligand. In kind it is tissue-based.
Sequence of 5-hydroxytryptamine receptor 4 (O70528 whole entry): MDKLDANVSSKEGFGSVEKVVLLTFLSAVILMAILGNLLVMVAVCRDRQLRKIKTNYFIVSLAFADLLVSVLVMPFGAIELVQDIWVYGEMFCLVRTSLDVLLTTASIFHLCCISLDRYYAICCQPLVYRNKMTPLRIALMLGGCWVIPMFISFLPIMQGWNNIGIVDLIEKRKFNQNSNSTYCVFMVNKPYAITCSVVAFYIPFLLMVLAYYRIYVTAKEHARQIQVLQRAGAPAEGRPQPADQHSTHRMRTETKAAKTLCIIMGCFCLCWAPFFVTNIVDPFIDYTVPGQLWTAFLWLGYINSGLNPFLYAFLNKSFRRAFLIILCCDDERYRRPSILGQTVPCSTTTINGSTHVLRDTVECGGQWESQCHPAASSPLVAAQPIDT
For data set [2], the system named is Canis familiaris. Description: Gastrointestinal motility was reported after intravenous administration at a dose 1 mg/kg to dogs in stomach. In kind it is functional, Canis lupus familiaris. An outline of the steps: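 Contractions were recorded by force transducers implanted on the gastric antrum and analyzed by computer. The motor index is the area between the contraction wave and baseline, i.e. amplitude (voltage) × time in min over a fixed period. The index for the 30 min after dosing is expressed as a percentage of that for the 30 min before.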

Data set [3] concerns Canis familiaris. The data set can be described thus: Gastrointestinal motility was reported after intravenous administration at a dose 1 mg/kg to dogs as induction number of GMC (gaint migrating contractions). In kind it is functional, Canis lupus familiaris. An outline of the steps:
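Colonic contractions were recorded by a force transducer implanted on the ascending colon and analyzed by computer. Colonic motility is expressed as the number of giant migrating contractions induced after dosing.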

The species entered for data set [4] is Mus musculus. Description: Dose at which the compound induced fecal excretion in mice. Conditions: in vivo. The format is organism-based, Feces. An outline of the steps:
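Unfasted mice were dosed subcutaneously, and fecal excretion was the read-out.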

Take `COc1cc(N)c(Cl)cc1C(=O)NC1CCN(CC2CCN(C(=O)CCCN)CC2)CC1`: the IC50 (commonly the concentration that inhibits the measured activity by half) in data set [1] was 3.99 nM. For the same compound, the “Gastric motor index, % of pre-dose” value in data set [2] was determined as 130%. For the same compound, the Induction number in data set [3] is recorded as 5.

For `COc1cc(N)c(Cl)cc1C(=O)NC1CCN(CC2CCN(C(=O)CN)CC2)CC1`, the IC50 in data set [1] worked out at 9.3 nM. For the same compound, the “Gastric motor index, % of pre-dose” value in data set [2] stood at 165%. Besides, in data set [3], the Induction number is reported as 5.

Compound `CCCC(N)C(=O)N1CCC(CN2CCC(NC(=O)c3cc(Cl)c(N)cc3OC)CC2)CC1` (stereo not drawn) returned an IC50 in data set [1] of 2.57 nM. Besides, the “Gastric motor index, % of pre-dose” value in data set [2] came out at 117%. Also, in data set [3], the Induction number is given as 1.

For the compound `COc1cc(N)c(Cl)cc1C(=O)NC1CCN(CC2CCN(C(=O)C(C)N)CC2)CC1` (stereo not drawn), in data set [1], the IC50 was found to be 5.06 nM. Further, in data set [2], the “Gastric motor index, % of pre-dose” value is recorded as 127%.

In turn, `COc1cc(N)c(Cl)cc1C(=O)NC1CCN(CC2CCN(C(=O)CCCCN)CC2)CC1` had an IC50 in data set [1] of 3.91 nM. Besides, the “Gastric motor index, % of pre-dose” value in data set [2] worked out at 112%.

For the compound `COc1cc(N)c(Cl)cc1C(=O)NC1CCN(CC2CCN(C(=O)C(N)C(C)C)CC2)CC1` (stereo not drawn), the IC50 in data set [1] was 2.53 nM. Further, the “Gastric motor index, % of pre-dose” value in data set [2] was found to be 147%.

On to `COc1cc(N)c(Cl)cc1C(=O)NC1CCN(CC2CCN(C(=O)CCN)CC2)CC1`, for which, in data set [1], the IC50 was 9.5 nM. The “Gastric motor index, % of pre-dose” value in data set [2] was 107%. Moreover, the Induction number in data set [3] is given as 3.

As to `COc1cc(N)c(Cl)cc1C(=O)NC1CCN(CC2CCN(CCCN)CC2)CC1`, the IC50 in data set [1] turned out to be 13.4 nM. Also, in data set [2], the “Gastric motor index, % of pre-dose” value is 151%. In data set [3], this compound displayed an Induction number of 7.

In data set [1], `COc1cc(N)c(Cl)cc1C(=O)NCC(O)CN1CCC(CN2CCC(N)CC2)CC1` (stereo not drawn) returned an IC50 of 40.6 nM.

With `COc1cc(N)c(Cl)cc1C(=O)NC1CCN(CC2CCN(CCCCCN)CC2)CC1`, the IC50 in data set [1] turned out to be 11.2 nM. Besides, the “Gastric motor index, % of pre-dose” value in data set [2] came to 194%. The compound further came in with an Induction number in data set [3] of 4.

Compound `COc1cc(N)c(Cl)cc1C(=O)NC1CCN(C(=O)C2CCN(C(=O)CCCN)CC2)CC1` returned an IC50 in data set [1] of 425 nM. The “Gastric motor index, % of pre-dose” value in data set [2] amounted to 132%. The compound further returned an Induction number in data set [3] of 2.

`COc1cc(N)c(Cl)cc1C(=O)NC1CCN(CC2CCN(CCCNS(C)(=O)=O)CC2)CC1` registered an IC50 in data set [1] of 21.1 nM. Further, in data set [2], the “Gastric motor index, % of pre-dose” value was determined as 151%. The same compound yielded an Induction number in data set [3] of 2.

With `COc1cc(N)c(Cl)cc1C(=O)NC1CCN(CC2CCN(C(=O)C(C)(C)N)CC2)CC1`, the IC50 in data set [1] was 2.6 nM. Also, the “Gastric motor index, % of pre-dose” value in data set [2] worked out at 112%.

For `COc1cc(N)c(Cl)cc1C(=O)NC1CCN(CC2CCN(CC(C)CN)CC2)CC1` (stereo not drawn), the IC50 in data set [1] was determined as 14.3 nM. The “Gastric motor index, % of pre-dose” value in data set [2] is given as 177%. The same compound had an Induction number in data set [3] of 1.

`COc1cc(N)c(Cl)cc1C(=O)NC1CCN(CC2CCN(CCCCN)CC2)CC1` displayed an IC50 in data set [1] of 6.47 nM. For the same compound, in data set [2], the “Gastric motor index, % of pre-dose” value was 148%. The compound further had an Induction number in data set [3] of 6. The compound also yielded a Dose in data set [4] greater than 1 mg/kg.

In turn, `COc1cc(N)c(Cl)cc1C(=O)NC1CCN(CC2CCN(C(=O)C(C)CN)CC2)CC1` (stereo not drawn) registered an IC50 in data set [1] of 5.08 nM. The “Gastric motor index, % of pre-dose” value in data set [2] stood at 121%.

Regarding `COc1cc(N)c(Cl)cc1C(=O)NC1CCN(CC2CCN(CCN)CC2)CC1`, the IC50 in data set [1] was found to be 14.3 nM. For the same compound, the “Gastric motor index, % of pre-dose” value in data set [2] was determined as 127%.

In data set [1], `COc1cc(N)c(Cl)cc1C(=O)NC1CCN(CC2CCN(CC(O)CN)CC2)CC1` (stereo not drawn) had an IC50 of 14.4 nM. Moreover, the “Gastric motor index, % of pre-dose” value in data set [2] was found to be 121%.

With `CCOc1cc(N)c(Cl)cc1C(=O)NCC1CN(Cc2ccc(F)cc2)CCO1` (stereo not drawn) [MOSAPRIDE], in data set [1], the IC50 amounted to 113 nM. Also, the “Gastric motor index, % of pre-dose” value in data set [2] is listed as 188%.
